Hits are enriched below; roughly 2.2% of the tested compounds scored in any of these assays.
MK inhibit: S. pneumoniae MK inhibitors, primary screen, biochemical, PK/LDH-coupled NADH absorbance; mevalonate kinase [Streptococcus pneumoniae D39]; purified MK, PK/LDH-coupled NADH absorbance 340 nm; inhibition, % at 10 µM; hit rate 0.48% among 65,000;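 active = ranked among the strongest by inhibition in the single 10 µM screen, a fixed top-ranked set picked for dose follow-up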
Spn DPM-DC inh: S. pneumoniae DPM-DC inhibitors, primary screen, biochemical, PK/LDH-coupled NADH fluorescence; hit rate 0.49% among 65,000; purified DPM-DC; calls only at 10 µM; diphosphomevalonate decarboxylase (Streptococcus pneumoniae D39); AID 556, 2006;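 active = the 320 compounds with the highest percent inhibition in the single-dose primary screen, excluding strongly autofluorescent ones, cut at about 32% in these data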;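 also: kinetic rate of NADH fluorescence loss reporting ADP formed by the decarboxylase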
S1P3 agonist: human S1P3 receptor agonists, primary screen, cell-based, primary and confirmation, NFAT-BLA reporter; Sphingosine 1-phosphate receptor 3 (Homo sapiens), Q99500; S1P3 NFAT-BLA reporter cells, agonism, FRET ratio; relative to 1 µM S1P, basal subtracted; activation, % at 4.5 µM; hit rate 0.1% among 60,000;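 active = activation above the screen-wide mean plus 3 SD, cut at about 4.5% in these data, passing the limit was not always enough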
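Assay system: stable CHO line with human S1P3, Gα16, NFAT-BLA reporter; Detection: FRET β-lactamase substrate fluorescence, excitation 405 nm, 460/535 nm emission ratio, background-subtracted; Read-out: percent activation versus median 1 µM S1P response, basal-subtracted, per plate; Incubation: cells plated overnight, compound 4 h 37 °C, substrate 2 h RT.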
S1P1 ag pot: S1P1 agonists and agonism potentiators, primary screen, cell-based, primary and confirmation screens, CRE-bla reporter | Sphingosine 1-phosphate receptor 1 (Homo sapiens), P21453 | S1P1 CRE-bla cells, forskolin, beta-lactamase FRET, potentiator mode; S1P1 agonist co-added at EC20, 2 nM; 100% = saturating reference agonist, 0% = basal | activation, % at 9.5 µM | hit rate 0.57% among 56,000 | AID 449, 2006;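 active = activation above a cutoff set at the mean activation of all tested compounds plus 3 SD, cut at about 54% in these data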;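 also: forskolin at 4 µM as EC80 and the EC20 agonist is SEW2871; 100% = SEW2871 at its EC100 plus forskolin at EC80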
Target sequence (P21453 whole entry, looked up): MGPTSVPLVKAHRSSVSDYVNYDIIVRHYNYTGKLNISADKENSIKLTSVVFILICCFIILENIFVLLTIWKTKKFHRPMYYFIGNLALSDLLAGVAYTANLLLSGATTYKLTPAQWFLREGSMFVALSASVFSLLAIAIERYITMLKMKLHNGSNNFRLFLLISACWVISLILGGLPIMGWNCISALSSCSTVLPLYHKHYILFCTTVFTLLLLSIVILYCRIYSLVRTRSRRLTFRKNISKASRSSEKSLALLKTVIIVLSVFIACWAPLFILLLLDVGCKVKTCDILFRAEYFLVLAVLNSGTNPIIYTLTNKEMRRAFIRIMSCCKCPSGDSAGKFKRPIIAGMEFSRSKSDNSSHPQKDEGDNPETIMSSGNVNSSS
Hsp90 inh: tumor Hsp90 inhibitors, primary screen, cell lysate, fluorescence polarization, NCI-N417 lysate. Cy3B-geldanamycin FP displacement. inhibition, % at 30 µM. hit rate 0.35% among 64,000. AID 429, 2006;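 active = inhibition above 50%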;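 also: 0% = tracer plus lysate wells and 100% = tracer alone without lysate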
PMK inhibit: S. pneumoniae PMK inhibitors, primary screen, biochemical, mevalonate pathway, pilot trial included; hit rate 0.49% among 65,000; phosphomevalonate kinase (Streptococcus pneumoniae D39); purified PMK, PK/LDH-coupled NADH absorbance 340 nm; inhibition, % at 10 µM;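 active = top-ranked compounds by inhibition in the single 10 µM screen, taking a fixed number of the strongest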;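 also: 0% = full reaction with DMSO carrier and 100% = background rate without enzyme reaction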
* hit, by the source's call; i = inactive; · = not tested or not shown; + = active, no number; [ ] = dose if it differs, or a comment.

SMILES | MK inhibit | Spn DPM-DC inh | S1P3 agonist | S1P1 ag pot | Hsp90 inh | PMK inhibit
CN(C)[C@@H]1C(=O)C(C(N)=O)=C(O)[C@@]2(O)C(=O)C3=C(O)c4c(O)cccc4[C@@](C)(O)[C@H]3C[C@@H]12 | 2 | i | -2 | 5 | 72* | 4
Cc1c2ccncc2c(C)c2c1[nH]c1ccccc12 | 5 | +[fluoresces] | 4 | -34 | 0 | 1
COc1ccccc1CN1CCN(C(=O)COc2cccc(C)c2)CC1 | 26 | i | -1 | -17 | 0 | 0
C[C@]12Cc3cn4c(nc3C=C1CCC1C2CC[C@@]2(C)[C@H]1CC[C@@]2(O)C#N)nc1ccccc14 (some centres undefined) | · | · | · | · | -2 | ·
N#CC(C#N)=Cc1ccc(O)c(O)c1 | · | · | · | · | 63* | ·
Oc1ccc2c3c1O[C@H]1c4oc5ccccc5c4C[C@@]4(O)C(C2)N(CC2CC2)CCC314 (some centres undefined) | · | · | · | · | 1 | ·
O=C(NC1(C(F)(F)F)Oc2ccccc2O1)N1CCC2(CC1)OCCO2 | 2 | i | · | · | · | 10
COc1cc(CN2CCN(C(=O)COc3ccccc3)CC2)cc(OC)c1OC | 47* | i | -1 | -33 | -1 | 0
CCOCC(=O)NC1CCSC1=O (centres undefined) | 2 | i | 0 | 10 | -2 | 25*
CCN1C[C@]2(C)CC[C@H](O)[C@@]34C5C[C@@H]6[C@@H](OC)C[C@@](O)(C5[C@H]6O)[C@@H](CC23)C14 (some centres undefined) | · | · | · | · | -4 | ·
C[C@H]1CCCC(=O)CCCCCc2cc(O)cc(O)c2C(=O)O1 | 4 | i | -2 | 10 | 88* | 0
O=P1(Nc2cccnc2)COc2ccccc2OC1 | 10 | i | -1 | -7 | -3 | 7
Cc1c2cnn(CC(=O)N3CCC4(CC3)OCCO4)c(=O)c2c(C)n1Cc1ccc(F)cc1 | 0 | i | 0 | 8 | -3 | 29*
CC(O)C(C)OC(=O)[C@@H]1C[C@@H]2c3cccc4c3c(cn4C(C)C)C[C@H]2N(C)C1 (some centres undefined) | · | · | · | · | -1 | ·
Fc1ccccc1N1CCN(Cc2c(F)cccc2F)CC1 | 49* | i | 0 | · | 0 | 0
Cc1cc2c(C(F)(F)F)cc(=O)oc2c2c1NCCC2 | 0 | i | -1 | 22 | 5 | 26*
N[C@@H](Cn1ccc(=O)[nH]c1=O)C(=O)O | · | · | · | · | 2 | ·
NC(=O)CN1CC(O)CC1=O (centres undefined) | · | · | · | · | -2 | ·
N#CC(=Cc1ccc(O)c(O)c1)C(N)=S | · | · | · | · | 52* | ·
CCCn1c(C)c(C(=O)c2ccc3ccccc3c2)c2ccccc21 | · | · | · | · | -2 | ·
Cc1ccc(O)c(CN2CCN(c3ccccc3)CC2)c1 | 5 | i | -1 | -11 | -1 | 15
c1ccc2sc(C3(N4CCCCC4)CCCCC3)cc2c1 | · | · | · | · | -2 | ·
C[C@]12CC[C@H]3[C@@H](CCC4C[C@H](O)CC[C@@]43C)[C@@H]1CC[C@@H]2O (some centres undefined) | · | · | · | · | -2 | ·
CC(Cc1ccc(OCC(=O)O)cc1)NCC(O)c1cccc(Cl)c1 (centres undefined) | · | · | · | · | 0 | ·
CC(C)(C)c1cc(C=C(C#N)C#N)cc(C(C)(C)C)c1O | · | · | · | · | 5 | ·
SMILES | MK inhibit | Spn DPM-DC inh | S1P3 agonist | S1P1 ag pot | Hsp90 inh | PMK inhibit
CCC(C)NC(=O)c1c(N)n(Cc2ccc3c(c2)OCO3)c2nc3ccccc3nc12 (centres undefined) | 14 | · | 31* | -460 | -5 | 0
Nc1c(C(=O)NCCc2ccccc2)c2nc3ccccc3nc2n1CCN1CCOCC1 | 9 | · | 7.7* | -116 | -4 | 2
COc1cc(OC)c(OC)cc1CNCCc1ccc(OC)c(OC)c1 | 42* | i | 0 | 23 | 0 | 0
COc1ccc(CN2CCN(c3ccccc3)CC2)c(C)c1C | 50* | i | -1 | -25 | 0 | 23
COc1cc(C=C(C#N)C#N)cc(O)c1O | · | · | · | · | 69* | ·
O=C(NC1(C(F)(F)F)Oc2ccc(Cl)cc2O1)N1CCC2(CC1)OCCO2 (centres undefined) | 8 | i | · | · | 64* | 0
CN(C)[C@@H]1C(=O)C(C(N)=O)=C(O)[C@@]2(O)C(=O)C3=C(O)c4c(O)ccc(Cl)c4[C@@](C)(O)C3C[C@@H]12 (some centres undefined) | 7 | i | -1 | -17 | -1 | 4
O=P1(NC2CCCC2)COc2ccccc2OC1 | 10 | + | 0 | -14 | 3 | 12
c1ccc2c(c1)[nH]c1cnccc12 | 7 | · | 0 | -7 | -1 | 4
Cn1ncnc2c(=O)n(C)c(=O)nc1-2 | 2 | i | -2 | 130* | 91* | 0
